Source: PubChem BioAssay
Lipid droplet – hepatic lipid droplet formation modulation | AML12 mouse hepatocytes, oleate lipid droplets, BODIPY imaging | inhibition, % at 6.5 µM | 240,000 tested, 0.4% active | AID 1656;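 active = lipid droplet intensity inhibited by at least 50%, with more than 500 cells counted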
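Assay system: AML12 hepatocytes (mouse) / Also added: 100 µM oleic acid challenge / Times: overnight treatment with compound plus oleate / Detection: high-content imaging of BODIPY-stained droplets and DAPI nuclei / Evaluation: % inhibition of lipid droplet signal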
Beta2AR agonist – activates human beta-2 adrenergic receptor causing internalization. P07550. Am2.2-beta2AR cells, FAP receptor internalization, flow cytometry. response, % (no concentration beside the values). 340,000 tested, 0.43% active. AID 504454;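 active = response above a set limit, near 3 SD of response in nonfluorescent compounds, cut at about 42% in these data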
NTR1 agonist – agonists of human neurotensin receptor NTR1; P30989; NTR1-U2OS beta-arrestin-GFP spot imaging, agonist mode; activation, % at 20 µM; 330,000 tested, 0.17% active; AID 493036;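 active = activation at or above 40% of the spot to cytoplasm intensity ratio, with at least 20 cells analyzed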;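 note: 0% = DMSO without peptide and 100% = 100 nM NTR1 peptide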
Target sequence (P30989 whole entry, looked up): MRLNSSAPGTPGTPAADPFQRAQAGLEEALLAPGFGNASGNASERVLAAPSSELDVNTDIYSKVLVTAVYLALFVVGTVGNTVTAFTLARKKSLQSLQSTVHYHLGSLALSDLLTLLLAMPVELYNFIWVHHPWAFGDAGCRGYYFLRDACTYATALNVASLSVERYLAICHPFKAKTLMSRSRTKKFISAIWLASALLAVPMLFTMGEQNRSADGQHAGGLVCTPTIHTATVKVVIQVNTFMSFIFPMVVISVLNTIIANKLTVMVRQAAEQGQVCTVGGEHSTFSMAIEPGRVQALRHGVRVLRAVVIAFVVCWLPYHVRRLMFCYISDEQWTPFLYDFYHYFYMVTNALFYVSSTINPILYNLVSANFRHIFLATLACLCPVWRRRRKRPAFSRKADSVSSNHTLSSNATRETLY
Arrestin-AP2 inh – inhibitors of human beta-arrestin and AP2 interaction; FITC-arrestin peptide / GST-AP2 beads, flow cytometry; AP2 beta2 appendage carries R879A mutation; inhibition, % at 10 µM; 340,000 tested, 0.31% active; AID 504490;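 active = inhibition above a set limit, near 3 SD of compounds lacking own fluorescence, cut at about 54% in these data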;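 note: plate controls were DMSO wells for no effect and 5 µM unlabelled arrestin peptide for full effect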
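Material – AP2 appendage R879A on GSH beads · Buffer or medium – PBS with 0.05% Tween 20 and 0.1% BSA · Probe or stimulus – fluorescein-tagged arrestin peptide at 50 nM final · Incubation – compound with beads 12 min RT, then probe 1 h RT · Detection – high-throughput flow cytometry of beads, ex 488, em 535 nm · Evaluation – percent response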
GRK2 inh – blocks RNA aptamer binding to human GRK2. P25098. bead flow cytometry, FAM-aptamer displacement from GRK2. inhibition of aptamer binding, % at 10 µM. 330,000 tested, 0.59% active;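 active = inhibition of aptamer binding above 40%, roughly 3 SD of noise, on plates passing a quality check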;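 note: median bead fluorescence of bound FAM aptamer so fluorescent compounds give negative values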
TAG inh – inhibitors of triacylglycerol accumulation; H9c2 cells, Nile Red lipid (TAG) fluorescence; cells loaded with 200 µM oleic acid; inhibition, % at 12.5 µM; 230,000 tested, 0.66% active; AID 651582;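 active = pattern-corrected inhibition of lipid staining of at least 50% with the nuclear-stain viability signal not falling by more than 50%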;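 note: 0% = DMSO wells and 100% = triacsin C control wells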
B2AR ag CP1 – activates human beta-2 adrenergic receptor | 1,100 tested, 25% active | AID 540358 | shares compounds with Beta2AR agonist | Am2.2-beta2AR cells, FAP surface receptor, flow cytometry; stronger effect = lower value | percent response (surface receptor), % at 10 µM;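 active = surface receptor percent response at or below 58%, roughly 3 SD from nonfluorescent compounds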
B2AR FAP counter – fluorescence artifact in beta-2AR agonist FAP counterscreen; shares compounds with Beta2AR agonist; AID 588765; calls only at 10 µM; Am2.2 cells, FAP fluorogen flow cytometry; stronger effect = lower value; 1,100 tested, under 10 active;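 active = percent response below a set limit in fluorescence channel 1 and below 50% in channel 8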
* = called active by the depositor; i = inactive; . = not tested or not shown; ! = a repeat was not active. Only some compounds are listed: those with a hit (about 2% of all), similar ones and a draw of the others.

SMILES | Lipid droplet | Beta2AR agonist | NTR1 agonist | Arrestin-AP2 inh | GRK2 inh | TAG inh | B2AR ag CP1 | B2AR FAP counter
CCN(CC(=O)NC1CCCC1)S(=O)(=O)c1ccc(F)cc1 | 1 | -1 | 0 | -2 | 1 | 13 | . | .
COc1cccc(NC(=O)Cc2ccccc2)c1 | . | 6 | -2 | 1 | 0 | -17 | . | .
Cc1ccnc(NC(=O)CNC(=O)Cc2cccc3ccccc23)c1 | . | 6 | 0 | -1 | 1 | 10 | . | .
CCOC(=O)c1cccc(NC(=O)c2ccc(N(C)C)cc2)c1 | -3 | -5 | 1 | 12 | 0 | . | . | .
Cc1nc(NC(=O)CSc2nnc(-c3ccccc3)c(-c3ccccc3)n2)c(Cl)cc1Cl | -13 | 48* | 8 | -2 | 5 | . | 73 | i
COc1ccc(S(=O)(=O)NC2CC(=O)N(c3cccc(F)c3)C2)cc1OC (configuration not stated) | . | -3 | 1 | -8 | 0 | -2 | . | .
CCc1ccc(OCC(=O)Nc2ccc(-c3nc4ccccc4o3)c(O)c2)cc1 | . | 93* | 5 | -9 | 4 | -4 | 1.1* | i
Cn1c(N2CCN(c3ccccn3)CC2)nc2c1c(=O)n(Cc1ccc(Cl)cc1)c(=O)n2C | . | 127* | 8 | 4 | 0 | 14 | 23* | i
COC(=O)c1sccc1NC(=O)CC1C(=O)NCCN1C(=O)c1ccc(F)cc1 (configuration not stated) | 14 | 9 | 0 | 9 | 2 | -14 | . | .
Cc1cccc(CNC(=O)CC2C(=O)NCCN2C2CCCC2)c1 (configuration not stated) | 1 | 7 | 0 | -14 | 0 | -3 | . | .
Cc1ccc(NC(=O)C(c2ccc(Cl)cc2)N2CCOCC2)cc1 (configuration not stated) | 12 | 48* | 0 | 4 | 0 | -27 | 46* | i
Cc1ccc(-c2nn(-c3ccccc3)cc2C=C2SC(=S)N(CCS(=O)(=O)O)C2=O)cc1 | . | . | . | . | . | 24 | . | .
CC(=O)Nc1cc(C(=O)OC(C(=O)c2ccccc2)c2ccccc2)ccc1C (configuration not stated) | . | 121* | 3 | -1 | 3 | . | 22* | i
COc1ccccc1Nc1nnc(SCC(=O)NC2CC2)s1 | . | 4 | -1 | 2 | 0 | -1 | . | .
NS(=O)(=O)c1ccc(NC(=O)c2ccc(-c3ccccc3)cc2)cc1 | -7 | 1 | . | 5 | . | . | . | .
CCc1ccccc1NC(=O)CNCC(=O)Nc1ccccc1CC | . | 8 | 0 | -1 | 5 | . | . | .
CC1(C)Cc2c(c(-c3ccco3)nc3sc4c(NCC5CCCO5)ncnc4c23)CO1 (configuration not stated) | 26 | 83* | 9 | -8 | 0 | -7 | 10* | i
N#C/C(=C\c1c(Cl)cccc1Cl)c1nc2ccccc2o1 | -5 | -3 | 27 | -5 | 0 | . | 142 | i
Cc1ccccc1C(=O)N1CCC(C(=O)Nc2ccccc2N2CCCC2)CC1 | . | 0 | 0 | 33 | 2 | -4 | . | .
Cn1cc(CN2CCN(Cc3ccccc3)C(CCO)C2)c(-c2ccccc2)n1 (configuration not stated) | -5 | -7 | -1 | -1 | 0 | 5 | . | .
CCOc1ccc(NC(=O)CNC(=O)c2nn(-c3ccc(OC)c(OC)c3)c(=O)c3ccccc23)cc1 | 9 | 54* | -2 | -7 | 0 | . | 67 | i
COCCCC1CCN(C(=O)CCc2nnc(CCCCc3ccccc3)o2)CC1 | -21 | -8 | 3 | 22 | 0 | -12 | . | .
COc1ccc(/C=C(\NC(=O)c2cccs2)C(=O)NN)cc1OC | 8 | 11 | 1 | 0 | 2 | . | . | .
O=[N+]([O-])c1cc(S(=O)(=O)N2CCCCCC2)ccc1Cl | 2 | 48* | 2 | 20 | . | . | 90 | i
COc1ccc(CNCCC(c2ccc(F)cc2)c2ccc(OC)cc2)cc1 (configuration not stated) | -15 | 35 | 7 | 27 | 0 | . | 88 | i
SMILES | Lipid droplet | Beta2AR agonist | NTR1 agonist | Arrestin-AP2 inh | GRK2 inh | TAG inh | B2AR ag CP1 | B2AR FAP counter
Cc1cccc2nc(CNC(=O)CC3C(=O)NCCN3Cc3cccc(F)c3)cn12 (configuration not stated) | -4 | 4 | 0 | 16 | 0 | . | . | .
Cc1ccc(NC(=O)c2cc(N3C(=O)C=CC3=O)ccc2N2CCOCC2)cc1 | 2 | 123* | . | 28 | . | -16 | 42* | i
O=C(Cn1cc2c(n1)CCCC2)NCc1ccccn1 | 5 | 100* | -3 | 4 | 4 | 10 | 105 | i
Cc1ccc(-c2nc3cc(NC(=O)C(C)C)ccc3o2)cc1 | -7 | -5 | 1 | -10 | 0 | 8 | . | .
C=CCn1c(C)cc(C(=O)COc2ccc(N(C)S(=O)(=O)c3ccc(NC(C)=O)cc3)cc2)c1C | . | 44* | 2 | -4 | 1 | 11 | 130 | i
O=C1CC(c2ccccc2)(c2ccccc2)c2ccccc21 | . | 59* | . | -8 | . | -20 | 39* | i
c1ccc(-c2nccc(-c3ccc(-n4cnc5ccccc54)cc3)n2)cc1 | 1 | 71* | 8 | 12 | 0 | 10 | 96 | i
CC(=O)Nc1ccc(Nc2cc(C(C)C)nc3c(-c4ccccc4)c(C)nn23)cc1 | -65 | 52* | 26 | 24 | 1 | 7 | 67 | i
COc1ccc([C@H]2/C=C\CN(Cc3ccc(N(C)C)cc3)[C@@H](C)C(=O)N2Cc2ccc(F)cc2)cc1 | . | 113* | 3 | -2 | 1 | 1 | 29* | i
Cn1c(C(=O)NCc2cccnc2)cc2sc(Cl)cc21 | -10 | 1 | 4 | -10 | 0 | . | . | .
Cc1c(C(=O)Nc2ccccn2)sc2nc3n(c(=O)c12)CCC3 | -4 | -12 | 0 | 25 | 0 | 14 | . | .
COc1cc(/C=N/NC(N)=S)ccc1OCC(=O)Nc1ccc(C)c(C)c1 | -8 | 5 | 1 | 3 | 0 | . | . | .
O=C1CCN(Cc2nnnn2CC2CCCO2)c2ccccc2N1 (configuration not stated) | . | 42* | -2 | 1 | 1 | . | 105 | i
COc1ccc(C)cc1N1C(=N)/C(=C2/Nc3ccccc3S2)C(c2ccccc2)C1=O (configuration not stated) | 18 | 45* | . | 16 | 5 | . | 85 | i
COc1ccc(Nc2cc(C(=O)NCCCN3CCN(C)CC3)c3ccccc3n2)cc1 | . | 47* | 0 | -8 | 0 | 26 | 86 | i
CC(C)(C)C(=O)CC1(O)C(=O)N(Cc2ccc(Cl)cc2)c2ccccc21 (configuration not stated) | . | 54* | 0 | -7 | 4 | 2 | 110 | i
